Here are results for one molecule from PMC5485419 (Theranostics, 2017).

The nature of series [1]: In vitro FLS cell toxicity assay. Format: cell-based. As to conditions: Sprague Dawley, rat. In a few lines: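 FLS cells from adjuvant-arthritic rat joints, in MEM with 10 % fetal calf serum at 37 °C and 5 % CO2, were seeded at 1.0×10^5/well and grown overnight. Cells were treated with six concentrations for 48 h, then given 20 µl MTT (5 mg/ml) for 4 h. Formazan was dissolved in DMSO and A490 read. Viability is relative to untreated cells, in triplicate; IC50 was read from the curves.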

The target of another series is T1, COX-1 (ovine) (Ovis aries, UniProt P05979).
T1 sequence (P05979 25-600): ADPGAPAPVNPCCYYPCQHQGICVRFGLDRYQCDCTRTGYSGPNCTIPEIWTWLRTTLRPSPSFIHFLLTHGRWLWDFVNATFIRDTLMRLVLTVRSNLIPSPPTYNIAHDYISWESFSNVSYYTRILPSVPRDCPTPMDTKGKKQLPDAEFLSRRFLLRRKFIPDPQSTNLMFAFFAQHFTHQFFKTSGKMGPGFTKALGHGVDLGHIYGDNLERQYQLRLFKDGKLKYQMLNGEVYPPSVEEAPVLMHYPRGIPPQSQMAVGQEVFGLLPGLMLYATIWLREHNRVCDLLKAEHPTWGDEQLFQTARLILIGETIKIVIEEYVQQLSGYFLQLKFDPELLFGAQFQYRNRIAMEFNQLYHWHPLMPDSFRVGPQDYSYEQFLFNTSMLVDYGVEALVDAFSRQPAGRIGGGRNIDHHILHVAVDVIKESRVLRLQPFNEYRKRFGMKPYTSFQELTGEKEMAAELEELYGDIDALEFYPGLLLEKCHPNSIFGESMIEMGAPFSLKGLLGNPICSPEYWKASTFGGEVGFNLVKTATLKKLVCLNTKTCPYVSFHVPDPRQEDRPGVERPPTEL
Kind of series: COX Fluorescent Inhibitor Screening Assay, COX-1. Format: biochemical. In a few lines: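 The kit's peroxidase read-out was used: PGG2 converts ADHP to resorufin, read at excitation 530-540 nm and emission 585-595 nm. Ovine COX-1 was mixed with inhibitor, heme, fluorometric substrate and assay buffer. Arachidonic acid started the reaction, and plates were read exactly 2 min later at room temperature. No-enzyme blanks and no-inhibitor controls were included, and each compound was run in triplicate.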

Another series deals with FLS cells. Kind of series: Apoptosis detection in FLS cells. Format: cell-based, rat. As to conditions: all at 0.4 mg/ml Ket, 48 h, versus untreated groups. In a few lines: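 FLS cells were taken from arthritis-affected rat joints and grown in MEM with 10 % fetal calf serum at 37 °C under 5 % CO2. Cells were seeded at 1 × 10^6 per well, grown overnight, and exposed to the test compound (0.016-0.71 mg/ml) for 48 h. They were then trypsinised, washed, and resuspended at ∼1×10^6 cells/mL in annexin-binding buffer. Alexa Fluor 488 annexin V and PI were added for 15 min at room temperature before immediate flow cytometry.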

Another series can be described thus: In vitro release profile. The series is classed as physicochemical. Conditions: non-gelled solution controls, 37 °C, PBS pH 7.4, dialysis bags. In outline:
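Samples of 200 μL at 4 mg/ml (gels, non-gelled conjugate solutions and parent drug) were dialysed (MWCO 800-1000) against PBS pH 7.4 at 37 °C. The 200 μL release medium was sampled and refreshed at set times. Released conjugate was quantified by C18 HPLC (30 °C; acetonitrile/0.1 % TFA gradient; 1.0 mL/min) at 260 nm.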

Series [2] relates to IL-1 and TNFα production by FLS cells. Kind of series: Determination of IL-1 and TNF-α in FLS cell supernatants. The series is classed as cell-based, rat. As to conditions: 0.355 mg/ml, 48 h, compared with the untreated control group. In outline: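 Rat FLS cells, isolated from synovial tissue of adjuvant-arthritic rats, were seeded at 1×10^5/well in MEM with 10 % fetal calf serum (37 °C, 5 % CO2) and grown overnight. They were then exposed to test compound at 0.355 mg/ml for 48 h. Supernatant cytokines were measured by ELISA against untreated cells, in triplicate (n = 3), with one-way ANOVA.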

The structures appear in SMILES notation. pIC50: −log10 of the molar value. Converted amounts (≈) assume the structure as drawn.

Consider `C[C@H](C(=O)O)c1cccc(C(=O)c2ccccc2)c1` [(S)-Ket, (S)-Ketoprofen], for which the IC50 (in general, the concentration at which inhibition is half-maximal) at 48 h in series [1] turned out to be 159 µg/mL (≈ 625 µM). Moreover, the pIC50 (as a rule, the negative decadic logarithm of the IC50, by convention in mol/L) on COX-1 (ovine) was 5.29. For the same molecule, the “Extent of apoptosis in FLS cells” value in the series with FLS cells is “greater degree of cell death than untreated groups”. Besides, in “In vitro release profile”, the “Time of drug release from solution” value is on record as “within a few hours”. Further, in series [2], the “IL-1 production by FLS cells” value is given as “trace amounts” and the “TNFα production by FLS cells” value is reported as “comparatively lower amount”.
